An excerpt weighted towards active compounds, which were near 3.5% of everything screened.
MrgX1 antagonist: antagonists of human MrgX1 receptor, primary screen, HEK293 cells, Fluo-4 calcium flux. Mas-related G-protein coupled receptor member X1 (Homo sapiens), Q96LB2. B-score at 10 µM. AID 588676, 2011. BAM8-22 antagonism; stronger effect = lower value. actives 1.3% (n = 310,000);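 active = calcium-response B-score plate-corrected more than 3 library SD below zero, starting fluorescence within 5 deviations, no agonist response on first addition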;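 note: peak minus trough fluorescence over baseline after final BAM8-22 challenge near maximal dose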
Target sequence (Q96LB2 whole entry, looked up): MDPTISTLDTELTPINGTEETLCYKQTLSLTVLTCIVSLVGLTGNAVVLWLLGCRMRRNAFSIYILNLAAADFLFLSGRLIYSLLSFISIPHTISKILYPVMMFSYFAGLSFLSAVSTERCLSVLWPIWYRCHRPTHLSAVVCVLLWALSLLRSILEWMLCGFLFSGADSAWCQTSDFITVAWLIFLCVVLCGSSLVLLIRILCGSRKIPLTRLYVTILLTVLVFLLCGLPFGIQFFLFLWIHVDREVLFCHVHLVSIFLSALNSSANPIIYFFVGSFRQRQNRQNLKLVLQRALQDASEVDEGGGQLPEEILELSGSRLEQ
MrgX1 agonist: agonists of human MrgX1 receptor, primary screen, HEK293 cells, Fluo-4 calcium flux | Fluo-4 calcium fluorescence, agonist mode; stronger effect = higher value | B-score at 10 µM | actives 0.44% (n = 310,000);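 active = calcium response B-score plate-corrected fluorescence ratio at least 3 library SD, with starting fluorescence B-score inside 5 SD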
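System: HEK293 cells stably expressing human MrgX1 receptor; Dosing: test compound in the initial addition of three; Schedule: overnight plating, then 30 min 37 °C plus 30 min room-temperature dye loading; Detection: kinetic calcium dye fluorescence, Fluo-4 NW; Controls: per-plate positive and negative controls for Z′ factor.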
RGS4 act: RGS4 potentiators or activators, primary screen, cell-based, HEK293 M3R inducible RGS4, calcium flux; B-score at 10 µM; carbachol calcium flux Fluo4; stronger effect = lower value; actives 0.92% (n = 310,000);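 active = B-score of the integrated calcium signal more than 4 SD below the library mean, with starting fluorescence not abnormally high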;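 note: negative B-score means reduced calcium response which marks RGS4 activation or potentiation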
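test system = HEK293 cells with stable M3R and inducible RGS4 | schedule = recording 10 s baseline at 1 Hz, 100 s post-agonist | technique = Fluo4-AM (2 µM) calcium-flux fluorescence, kinetic read | measure = Agonist-evoked peak-minus-minimum fluorescence over baseline, integrated ratio, B score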
MrgX1 PAM: positive allosteric modulators of MrgX1, primary screen, HEK293 cells, Fluo-4 calcium flux; FDSS; stronger effect = higher value; B-score at 10 µM; actives 0.63% (n = 310,000); AID 588675, 2011;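 active = plate-corrected calcium response at least 3 library SD above typical, normal starting fluorescence, not activating the receptor alone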;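 note: compound read alongside a low EC10 to EC30 dose of BAM8-22 agonist; peak minus trough fluorescence over baseline measured at the second addition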
RGS4 block: RGS4 inhibitors, primary screen, cell-based, HEK293 M3R inducible RGS4, calcium flux; Regulator of G-protein signaling 4 (Homo sapiens), P49798; Fluo-4 calcium flux; stronger effect = higher value; triggered by carbachol at its EC20; B-score at 10 µM; actives 0.45% (n = 310,000);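 active = B-score, a plate-corrected calcium signal, over three deviations above library mean, with baseline fluorescence within five deviations of library mean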;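 note: RGS4 expression induced by doxycycline in cells with stable M3 receptor; B-score is computed from the integrated fluorescence ratio over baseline after carbachol; higher B-score means a larger calcium signal and so more RGS4 inhibition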
Target sequence (P49798 whole entry, looked up): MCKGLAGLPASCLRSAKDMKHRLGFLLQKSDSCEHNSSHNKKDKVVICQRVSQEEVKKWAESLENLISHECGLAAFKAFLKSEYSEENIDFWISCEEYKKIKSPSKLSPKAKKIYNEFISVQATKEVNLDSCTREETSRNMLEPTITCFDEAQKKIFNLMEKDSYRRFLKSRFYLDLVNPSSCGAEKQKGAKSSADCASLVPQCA
MrgX1 ant reconf: MrgX1 receptor antagonists, duplicate retest, confirmation, HEK293 cells, Fluo-4 calcium flux; shares compounds with MrgX1 antagonist; BAM8-22 calcium flux; stronger effect = lower value; remaining BAM8-22 calcium response % of control (stronger effect = lower value), % at 10 µM; actives 19% (n = 2,300); AID 602420, 2012;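 active = remaining agonist calcium response no higher than 100% minus 3 SD of agonist-only control wells, with starting fluorescence near control levels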;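 note: agonist BAM8-22 given at a near maximal EC90 to ECmax level; peak minus minimum fluorescence divided by baseline after agonist addition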
HEK293 Ca flux: nonspecific calcium signal in parental HEK293, confirmation, counter-screen for MrgX1 antagonist project, parental HEK293 cells, Fluo-4 calcium flux; Fluo-4 calcium fluorescence, FDSS; actives 2% (n = 4,000); fluorescence ratio F(max-min)/F0 at 10 µM; AID 624111, 2012; shares compounds with MrgX1 antagonist;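 active = duplicate-averaged calcium fluorescence ratio at least three times the standard deviation of buffer wells, a nonspecific response in parental cells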
HEK293 Ca counter: calcium response in parental HEK293 cells, primary screen, counter-screen for MrgX1 allosteric activator project, cell-based, Fluo-4 calcium flux, duplicate. shares compounds with MrgX1 antagonist. Fluo-4 fluorescence ratio; stronger effect = higher value. fluorescence ratio F(max-min)/F0 at 10 µM. actives 0.4% (n = 4,000);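 active = calcium fluorescence ratio, averaged over duplicates, at least 3 SD of the buffer-well ratio, meaning a nonspecific response in receptor-free cells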;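 note: untransfected parental HEK293 lacking MrgX1 used as counterscreen for MrgX1 allosteric activators; fluorescence change taken during the second addition on a kinetic imager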
HEK293 Ca cntr2: calcium response in parental HEK293 cells, primary screen, counter-screen for MrgX1 agonist project, cell-based, Fluo-4 calcium flux, duplicate, agonist mode; shares compounds with MrgX1 antagonist; Fluo-4 calcium fluorescence (FDSS); stronger effect = higher value; fluorescence ratio F(max-min)/F0 at 10 µM; actives 8.7% (n = 4,000); AID 624115, 2012;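 active = calcium fluorescence ratio at least three times the spread of buffer wells, meaning a non-specific response in parental cells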
An asterisk follows results filed as active; i = inactive; x = not tested or not shown; ! = a repeat was not active.

SMILES	MrgX1 antagonist	MrgX1 agonist	RGS4 act	MrgX1 PAM	RGS4 block	MrgX1 ant reconf	HEK293 Ca flux	HEK293 Ca counter	HEK293 Ca cntr2
COc1ccc(-c2noc(N3CCCC(C(=O)Nc4ccccc4F)C3)n2)cc1 (stereo not drawn)	i	i	i	i	i	x	x	x	x
CCNc1nc(SCc2ccccc2)nc(N2CCOCC2)n1	i	i	x	i	x	x	x	x	x
O=C(O)CCCC(=O)Nc1ccccc1C(=O)N1CCCC1	-5.5*	i	i	i	i	i	i	i	i
Cc1cc(-n2c(C)cc(C(=O)CN3C(=O)NC4(CCCC4)C3=O)c2C)no1	i	i	i	i	i	x	x	x	x
CCOc1ccccc1CN1CCNC(=O)C1CC(=O)NC1CCCCCCC1 (stereo not drawn)	i	i	i	i	i	x	x	x	x
Cc1ccccc1OCC(=O)Nc1ccc2c(c1)OCO2	-4.5*	i	i	i	i	84%*	i	i	i
COc1ccc2[nH]c(CN3CCC(n4nccc4NC(=O)C4CC4)CC3)c(C)c2c1	i	i	i	i	i	x	x	x	x
OCCN(CC#CC(O)(c1ccccc1)C1CCCCC1)CCO (stereo not drawn)	i	i	i	i	i	x	x	x	x
CCOC(=O)C1CCN(C(=O)CCCN2C(=O)c3ccccc3C2=O)CC1	-10*	i	i	i	i	i	i	i	i
CCOc1ccccc1N(C(C)=O)S(=O)(=O)c1ccc(Cl)cc1	i	i	i	i	i	x	x	x	x
CSC1=NCCN1C(=O)c1c(-c2ccccc2Cl)noc1C	-6.9*	i	i	i	i	i	i	i	i
COC(OC)c1ccnc(-c2ccc(OC(C)=O)cc2)n1	i	i	i	i	i	x	x	x	x
Cc1onc(-c2c(F)cccc2Cl)c1C(=O)Nc1nnc(C(F)(F)F)s1	-5.1*	i	i	i	i	85%*	i	i	i
CCN(CC)CCN1C(=O)Cn2c(C)c(C)c3cccc1c32	-5*!	i	i	i	i	i	i	i	i
COc1ccccc1N1CCN(C(=O)C(F)F)CC1	-6.8*	i	i	i	i	i	i	i	i
Cc1cc(C)c(C(=O)OCC(=O)Nc2cccc(S(=O)(=O)N3CCCCC3)c2)c(C)c1	-11*	i	i	i	i	i	i	i	i
O=C(NCc1ccco1)C1CCCN1C(=O)Nc1ccccc1Cl (stereo not drawn)	-12*	i	i	i	i	i	i	i	i
COc1ccc(-c2cn[nH]c2-c2ccc(O)cc2O)cc1	i	i	i	i	i	x	x	x	x
COc1ccc(Cn2c3ccc(OC)cc3c3nc4ccccc4nc32)cc1	i	i	i	i	i	x	x	x	x
COc1ccc(N=Cc2oc3ccc4ccccc4c3c2O)cc1	-5.1*	i	i	i	i	51%*	i	i	i
NC(N)=N/N=C/c1ccccc1	i	i	i	i	i	x	x	x	x
COc1ccc(C(=O)N[C@H](C(=O)OCC(=O)NC(=O)c2cccn2C)C(C)C)cc1	-4.8*	i	i	i	i	i	i	i	i
COc1ccc2c(c1)OC(c1ccccc1)(C(F)(F)F)NC2=O (stereo not drawn)	i	i	i	i	i	x	x	x	x
Cc1ccc(-c2nc3cccnc3o2)cc1NC(=O)COc1ccc(C(C)(C)C)cc1	-12*	i	-8.2*	i	i	83%*	i	i	i
O=C(COc1ccccc1)OCC(=O)N1CCCc2ccccc21	-6.1*	i	i	i	i	i	i	i	i
SMILES	MrgX1 antagonist	MrgX1 agonist	RGS4 act	MrgX1 PAM	RGS4 block	MrgX1 ant reconf	HEK293 Ca flux	HEK293 Ca counter	HEK293 Ca cntr2
CS(=O)(=O)N(Cc1ccc(Cl)cc1)c1ccc(C(=O)NCCC2=CCCCC2)cc1	-5.4*	i	i	i	i	i	i	i	i
N#CCSc1nnc(Cc2cccs2)n1C1CCCCC1	-4.7*	i	i	i	i	i	i	i	i
COC(=O)C(Cc1c[nH]c2ccccc12)N1CCS(=O)(=O)CC1 (stereo not drawn)	-5.7*	i	i	i	i	i	i	i	i
CC1(C)C2CCC(C2)C1(C)NC(=O)CN1CCOCC1 (stereo not drawn)	-10*	i	x	i	x	i	i	i	i
CC(/C=C/c1ccccc1)=N/NC(=O)CCC(=O)Nc1ccccc1C	i	i	i	i	i	x	x	x	x
CCNc1nc(CSc2ccccc2)nc2sc(C)c(C)c12	i	i	i	i	i	x	x	x	x
COc1ccc(C(=O)COC(=O)CCS(=O)(=O)c2ccc(C)cc2)c(OC)c1	i	i	i	i	i	x	x	x	x
COc1cccc(NC(=O)c2cccc(S(=O)(=O)N3CCN(Cc4ccccc4)CC3)c2)c1	i	i	i	i	i	x	x	x	x
O=C(O)CC(NC(=O)C12CC3CC(CC(C3)C1)C2)c1ccc(OC2CCCC2)cc1 (stereo not drawn)	i	i	i	i	i	x	x	x	x
COC(=O)/C=C1/SC(=NC(=O)c2cccc([N+](=O)[O-])c2)NC1=O	i	i	i	i	i	x	x	x	x
O=C(Nc1ccc(Cl)c(C(F)(F)F)c1)N1CCCC(O)C1 (stereo not drawn)	-6.2*	i	i	i	i	i	i	i	i
